Values joined by “and” are separate entries in the source; they are usually repeats but may differ in a detail not shown here. Identical values can stand only once.
What was measured:
[1] = system: L1210; test: Number of survivors of L1210 cell line on day 5/ number of treated mice at a dose of 1 i.p. injection of 20 mg/kg on Q01Dx01 treatment schedule; 10/10; type: functional, Mus musculus; settings: route intraperitoneal
[2] = system: P388; test: Median survival time of P388 lymphocytic leukemia cell line after a dose of 15 mg/kg administered intravenously on Q01Dx01 treatment schedule; type: functional, Mus musculus; settings: route intravenous
Outline: (§1)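 P388 leukaemia: DBA/2 mice inoculated with 10^6 cells on day 0; treatment began day 1 at the stated route and schedule. Drug was dissolved in 0.15 M NaCl saline. The read-out was median survival time (MST, days), with toxicity taken as survivors on day 5. T/C% = treated MST/control MST × 100; ≥125% is considered significant.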

[3] = system: P388; test: MST of treated animal over control when administered at a dose of 10 mg/kg intraperitoneally on Q01Dx01 treatment schedule; type: functional, Mus musculus; settings: route intraperitoneal; outline: as §1
[4] = system: L1210; test: Median survival time of L1210 cell line after a dose of 10 mg/kg administered intraperitoneally on Q01Dx02 treatment schedule; type: functional, Mus musculus; settings: route intraperitoneal
Outline: (§2)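 L1210 leukaemia: DBA/2 mice inoculated ip with 10^5 cells on day 0, with ip drug in 0.15 M NaCl saline on the stated schedule. The read-out was median survival time in days, with toxicity taken as survivors on day 5. T/C% = treated MST/control MST × 100; >125% is considered significant.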

[5] = system: L1210; test: Median survival time of L1210 cell line after a dose of 10 mg/kg administered intraperitoneally on Q01Dx05 treatment schedule; type: functional, Mus musculus; settings: route intraperitoneal; outline: as §2
[6] = system: P388; test: Number of survivors of P388 lymphocytic leukemia cell line on day 5/ number of treated mice at a dose of 9 ip injection of 2.5 mg/kg on Q01Dx09 treatment schedule; 10/10; type: functional, Mus musculus; settings: route intraperitoneal
[7] = system: P388; test: Number of survivors of P388 lymphocytic leukemia cell line on day 5/ number of treated mice at a dose of 7po injection of 10 mg/kg on Q01Dx07 treatment schedule; 10/10; type: functional, Mus musculus
[8] = system: L1210; test: MST of treated animal over control when administered at a dose of 10 mg/kg intraperitoneally on Q01Dx02 treatment schedule in L1210 cell lines; type: functional, Mus musculus; settings: route intraperitoneal; outline: as §2
[9] = system: Salmonella typhimurium; test: Mutagenesis test was performed at 10 uM concentration in Salmonella Typhimurium TA 98; type: functional, Salmonella enterica subsp. enterica serovar Typhimurium
Outline: (§3)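 Salmonella typhimurium his auxotrophs TA98 and TA100 were tested by liquid suspension without metabolic activation. Overnight Oxoid nutrient broth cultures were subcultured, grown 2 h, then exposed to drug for 5 h. Cells were washed, resuspended to A650 2.50, and plated in top agar (0.6% agar, 0.6% NaCl). His+ revertants per plate were counted after 48 h at 37 °C; values are means of three assays.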

[10] = system: Salmonella typhimurium; test: Mutagenesis test was performed at 60 uM concentration in Salmonella Typhimurium TA 100; type: functional, Salmonella enterica subsp. enterica serovar Typhimurium; outline: as §3
[11] = system: P388; test: Number of survivors of P388 lymphocytic leukemia cell line on day 5/ number of treated mice at a dose of 1 i.p. injection of 20 mg/kg on Q01Dx01 treatment schedule; 10/10; type: functional, Mus musculus; settings: route intraperitoneal
[12] = system: P388; test: MST of treated animal over control when administered at a dose of 10 mg/kg intraperitoneally on Q04Dx03 treatment schedule; type: functional, Mus musculus; settings: route intraperitoneal; outline: as §1
[13] = system: Salmonella typhimurium; test: Mutagenesis test was performed at 60 uM concentration in Salmonella Typhimurium TA 98; type: functional, Salmonella enterica subsp. enterica serovar Typhimurium; outline: as §3
[14] = system: Salmonella typhimurium; test: Mutagenesis test was performed at 20 uM concentration in Salmonella Typhimurium TA 100; type: functional, Salmonella enterica subsp. enterica serovar Typhimurium; outline: as §3
[15] = system: L1210; test: Median survival time of L1210 cell line after a dose of 15 mg/kg administered intraperitoneally on Q01Dx02 treatment schedule; type: functional, Mus musculus; settings: route intraperitoneal; outline: as §2
[16] = system: P388; test: MST of treated animal over control when administered at a dose of 20 mg/kg intraperitoneally on Q01Dx01 treatment schedule; type: functional, Mus musculus; settings: route intraperitoneal; outline: as §1
[17] = system: P388; test: MST of treated animal over control when administered at a dose of 20 mg/kg perorally on Q01Dx07 treatment schedule; type: functional, Mus musculus; settings: route oral; outline: as §1
[18] = system: Salmonella typhimurium; test: Mutagenesis test was performed at 0.7 uM concentration in Salmonella Typhimurium TA 100; type: functional, Salmonella enterica subsp. enterica serovar Typhimurium; outline: as §3
[19] = system: P388; test: MST of treated animal over control when administered at a dose of 2.5 mg/kg intraperitoneally on Q01Dx09 treatment schedule; type: functional, Mus musculus; settings: route intraperitoneal; outline: as §1
[20] = system: P388; test: Median survival time of P388 lymphocytic leukemia cell line after a dose of 10 mg/kg administered perorally on Q01Dx07 treatment schedule; type: functional, Mus musculus; settings: route oral; outline: as §1
[21] = system: P388; test: Number of survivors of P388 lymphocytic leukemia cell line on day 5/ number of treated mice at a dose of 1 i.p. injection of 10 mg/kg on Q01Dx01 treatment schedule; 10/10; type: functional, Mus musculus; settings: route intraperitoneal
[22] = system: P388; test: Median survival time of P388 lymphocytic leukemia cell line after a dose of 10 mg/kg administered intraperitoneally on Q01Dx05 treatment schedule; type: functional, Mus musculus; settings: route intraperitoneal; outline: as §1
[23] = system: L1210; test: MST of treated animal over control when administered at a dose of 20 mg/kg intraperitoneally on Q01Dx01 treatment schedule in L1210 cell lines; type: functional, Mus musculus; settings: route intraperitoneal; outline: as §2
[24] = system: L1210; test: Concentration that decreases the growth rate of the L1210 cells by 50% after 48 hr of culture; type: functional; settings: Mus musculus, L1210, 48 h; read-out: ID50 (the source's name)
Outline: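 L1210 leukemia cells cultured with increasing drug concentrations for 48 h at 37 °C under 5% CO2. Percentage inhibition of control growth was fitted by least-squares linear regression against log dose, and the concentration lowering control growth by 50% was estimated from the regression equation.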

[25] = system: B16; test: Median survival time of […] melanocarcinoma cell line after a dose of 2.5 mg/kg administered intraperitoneally on Q01Dx01 treatment schedule; type: functional, Mus musculus; settings: route intraperitoneal
Outline: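 B16 melanocarcinoma: C57Bl/6 mice implanted sc with cell suspension on day 0; single ip dose in 0.15 M NaCl saline given on day 1. Median survival time was recorded in days, with toxicity taken as survivors on day 5. T/C% = treated MST/control MST × 100; >125% is considered significant.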

[26] = system: Salmonella typhimurium; test: Mutagenesis test was performed at 10 uM concentration in Salmonella Typhimurium TA 100; type: functional, Salmonella enterica subsp. enterica serovar Typhimurium; outline: as §3
[27] = system: L1210; test: Median survival time of L1210 cell line after a dose of 2.5 mg/kg administered intraperitoneally on Q01Dx09 treatment schedule; type: functional, Mus musculus; settings: route intraperitoneal; outline: as §2
[28] = system: L1210; test: MST of treated animal over control when administered at a dose of 5 mg/kg intraperitoneally on Q01Dx05 treatment schedule in L1210 cell lines; type: functional, Mus musculus; settings: route intraperitoneal; outline: as §2
[29] = system: P388; test: Median survival time of P388 lymphocytic leukemia cell line after a dose of 5 mg/kg administered intraperitoneally on Q01Dx05 treatment schedule; type: functional, Mus musculus; settings: route intraperitoneal; outline: as §1
[30] = system: P388; test: Median survival time of P388 lymphocytic leukemia cell line after a dose of 2.5 mg/kg administered intravenously on Q01Dx01 treatment schedule; type: functional, Mus musculus; settings: route intravenous; outline: as §1
[31] = system: L1210; test: Number of survivors of L1210 cell line on day 5/ number of treated mice at a dose of 9ip injection of 5 mg/kg on Q01Dx09 treatment schedule; 10/10; type: functional, Mus musculus
[32] = system: B16; test: Number of survivors of B16 melanocarcinoma cell line on day 5/ number of treated mice at a dose of 1 ip injection of 5 mg/kg on Q01Dx01 treatment schedule; 09/10; type: functional, Mus musculus; settings: route intraperitoneal

O=C1C(N2CC2)=C(N2CC2)C(=O)c2ncncc21
Toxicity Survivors [1]: 10 | MST [2]: 10.4 days | T/C [3]: 118% | MST [4]: 9 days | MST [5]: 9.1 days | Toxicity Survivors [6]: 10 | Toxicity Survivors [7]: 10 | T/C [8]: 104% | Revertants/plate [9]: 89 | Revertants/plate [10]: 501 | Toxicity Survivors [11]: 10 | T/C [12]: 132% | Revertants/plate [13]: 1080 | Revertants/plate [14]: 108 | MST [15]: 9 days | T/C [16]: 134% | T/C [17]: 105% | Revertants/plate [18]: 94 | T/C [19]: 128% | MST [20]: 7.6 days | Toxicity Survivors [21]: 10 | MST [22]: 10.4 days | T/C [23]: 115% | IC50 [24]: 0.02 µg/mL and 80 nM | MST [25]: 15.7 days | Revertants/plate [26]: 97 | MST [27]: 9.1 days | T/C [28]: 108% | MST [29]: 10.4 days | MST [30]: 10.4 days | Toxicity Survivors [31]: 10 | Toxicity Survivors [32]: 9
